Data from ChEMBL document CHEMBL1145475, “Expression and purification of an active form of the Mycobacterium leprae DNA gyrase and its inhibition by quinolones” (Antimicrob Agents Chemother, 2007).
Calls of active or inactive are those of the source. The calls are words filed in the database; no cut-off is given here.

What was measured:
Mycobacterium leprae [1] = test: Inhibition of Mycobacterium leprae recombinant DNA gyrase expressed in Escherichia coli assessed as inhibition of pBR322 DNA supercoiling
Summary of the method: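 His-tagged M. leprae GyrA and GyrB were expressed separately in E. coli, purified by nickel chelate chromatography, and reconstituted (1 U gyrase). Substrate was 0.4 μg relaxed pBR322 in 40 mM Tris-HCl pH 7.5, 25 mM KCl, 20 mM Mg acetate, 2 mM spermidine, 4 mM DTT, tRNA, BSA, and 3 mM ATP, run 1 h at 30°C.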

Mycobacterium leprae [2] = test: Antibacterial activity in Mycobacterium leprae infected mouse foot-pad model assessed as parasite killing at >150 mg/kg/day after 9 months; type: functional
Mycobacterium leprae [3] = test: Antibacterial activity against Mycobacterium leprae at 5 ug/mL after 11 to 18 days; type: functional
Mycobacterium leprae [4] = test: Effect on Mycobacterium leprae recombinant DNA gyrase expressed in Escherichia coli assessed as enhancement of supercoiled pBR322 DNA cleavage
Mycobacterium leprae [5] = test: Antibacterial activity in Mycobacterium leprae infected mouse foot-pad model assessed as parasite killing at 150 mg/kg/day after 9 months; type: functional
Mycobacterium leprae [6] = test: Antibacterial activity in Mycobacterium leprae infected mouse foot-pad model assessed as parasite killing at >300 mg/kg/day after 9 months; type: functional
Mycobacterium leprae [7] = test: Antibacterial activity in Mycobacterium leprae infected mouse foot-pad model assessed as parasite killing at 25 mg/kg/day after 9 months; type: functional
Mycobacterium leprae [8] = test: Antibacterial activity in Mycobacterium leprae infected mouse foot-pad model assessed as parasite killing at 15 mg/kg/day after 9 months; type: functional
Mycobacterium leprae [9] = test: Antibacterial activity in Mycobacterium leprae infected mouse foot-pad model assessed as parasite killing at 50 mg/kg/day after 9 months; type: functional

**Q.** With O=C(O)c1cn(C2CC2)c2cc(N3CCNCC3)c(F)cc2c1=O [CIPROFLOXACIN] as the compound, how does the IC50 (Mycobacterium leprae [1]) read?
**A.** The IC50 was 3.5 µg/mL.

**Q.** And the Activity (Mycobacterium leprae [2])?
**A.** The Activity was greater than 99%.

**Q.** And the Activity (Mycobacterium leprae [3])?
**A.** The Activity was 32.

**Q.** How did the IC50 (Mycobacterium leprae [1]) turn out when NC1CCN(c2c(F)cc3c(=O)c(C(=O)O)cn(C4CC4)c3c2Cl)C1 (stereo not drawn) [CLINAFLOXACIN] was run?
**A.** Its IC50 is 3 µg/mL.

**Q.** And the CC25 (Mycobacterium leprae [4])?
**A.** The CC25 was 0.6 µg/mL.

**Q.** What does the source list for C[C@H]1NCc2cc(-c3ccc4c(=O)c(C(=O)O)cn(C5CC5)c4c3OC(F)F)ccc21 [GARENOXACIN]?
**A.** IC50 (Mycobacterium leprae [1]): 3.5 µg/mL; CC25 (Mycobacterium leprae [4]): 3 µg/mL

**Q.** How did the IC50 (Mycobacterium leprae [1]) turn out when COc1c(N2CCNC(C)C2)c(F)cc2c(=O)c(C(=O)O)cn(C3CC3)c12 (stereo not drawn) [GATIFLOXACIN] was run?
**A.** Its IC50 is 2 µg/mL.

**Q.** What about the CC25 (Mycobacterium leprae [4]) of the same compound?
**A.** Its CC25 is 1 µg/mL.

**Q.** Which IC50 (Mycobacterium leprae [1]) does the source give for C[C@H]1COc2c(N3CCN(C)CC3)c(F)cc3c(=O)c(C(=O)O)cn1c23.C[C@H]1COc2c(N3CCN(C)CC3)c(F)cc3c(=O)c(C(=O)O)cn1c23.O [LEVOFLOXACIN] here?
**A.** The IC50 was 7 µg/mL.

**Q.** And the CC25 (Mycobacterium leprae [4])?
**A.** Its CC25 is 3 µg/mL.

**Q.** With COc1c(N2C[C@@H]3CCCN[C@@H]3C2)c(F)cc2c(=O)c(C(=O)O)cn(C3CC3)c12 [MOXIFLOXACIN] as the compound, how does the Activity (Mycobacterium leprae [5]) read?
**A.** Its Activity is greater than 99%.

**Q.** For CCn1cc(C(=O)O)c(=O)c2ccc(C)nc21 [NALIDIXIC ACID], which IC50 (Mycobacterium leprae [1]) is on record?
**A.** The IC50 was 300 µg/mL.

**Q.** And the Activity (Mycobacterium leprae [4])?
**A.** The Activity was “inactive”.

**Q.** For CC1COc2c(N3CCN(C)CC3)c(F)cc3c(=O)c(C(=O)O)cn1c23 (stereo not drawn) [OFLOXACIN], which IC50 (Mycobacterium leprae [1]) is on record?
**A.** Its IC50 is 10 µg/mL.

**Q.** And the CC25 (Mycobacterium leprae [4])?
**A.** Its CC25 is 10 µg/mL.

**Q.** And the Activity (Mycobacterium leprae [5])?
**A.** The Activity was greater than 99%.

**Q.** And the Activity (Mycobacterium leprae [3])?
**A.** The Activity was 20.

**Q.** With CCn1cc(C(=O)O)c(=O)c2cc3c(cc21)OCO3 [OXOLINIC ACID] as the compound, how does the IC50 (Mycobacterium leprae [1]) read?
**A.** Its IC50 is 170 µg/mL.

**Q.** What about the Activity (Mycobacterium leprae [4]) of the same compound?
**A.** Its Activity is “inactive”.

**Q.** What does the source list for CCn1cc(C(=O)O)c(=O)c2cc(F)c(N3CCN(C)CC3)cc21 [PEFLOXACIN]?
**A.** IC50 (Mycobacterium leprae [1]): 23 µg/mL; Activity (Mycobacterium leprae [6]): >99%; Activity (Mycobacterium leprae [3]): 29

**Q.** With N[C@@H]1CN(c2c(F)cc3c(=O)c(C(=O)O)cn([C@@H]4C[C@@H]4F)c3c2Cl)CC12CC2 [SITAFLOXACIN ANHYDROUS] as the compound, how does the IC50 (Mycobacterium leprae [1]) read?
**A.** The IC50 was 1 µg/mL.

**Q.** What about the CC25 (Mycobacterium leprae [4]) of the same compound?
**A.** The CC25 was 0.5 µg/mL.

**Q.** And the Activity (Mycobacterium leprae [7])?
**A.** Its Activity is greater than 99%.

**Q.** Which IC50 (Mycobacterium leprae [1]) does the source give for C[C@@H]1CN(c2c(F)c(N)c3c(=O)c(C(=O)O)cn(C4CC4)c3c2F)C[C@H](C)N1 [SPARFLOXACIN] here?
**A.** The IC50 was 5 µg/mL.

**Q.** What about the CC25 (Mycobacterium leprae [4]) of the same compound?
**A.** Its CC25 is 1 µg/mL.

**Q.** And the Activity (Mycobacterium leprae [8])?
**A.** The Activity was greater than 99%.

**Q.** How did the IC50 (Mycobacterium leprae [1]) turn out when CC1CN(c2cc3c(cc2F)c(=O)c(C(=O)O)cn3-c2ccc(F)cc2F)CCN1 (stereo not drawn) [TEMAFLOXACIN] was run?
**A.** The IC50 was 26 µg/mL.

**Q.** What about the CC25 (Mycobacterium leprae [4]) of the same compound?
**A.** The CC25 was 11 µg/mL.

**Q.** What about the Activity (Mycobacterium leprae [9]) of the same compound?
**A.** The Activity was greater than 99%.

**Q.** And the Activity (Mycobacterium leprae [3])?
**A.** The Activity was 29.
